STEP block: STEP (human) phosphatase inhibition. P54829. recombinant STEP, OMFP fluorogenic substrate, fluorescence. inhibition, % at 20 µM. 0.25% of 360,000 active. AID 588621;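 active means inhibition at 20 µM, scaled per plate between control wells, above about 37%, limit read from the data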;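 further: 0% = DMSO with enzyme and substrate and 100% = substrate only without enzyme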
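Material: STEP (striatal-enriched tyrosine phosphatase) enzyme, cell-free; Compound dosing: 20 µM single dose in 1% DMSO; Technique: fluorescence read at 480 nm ex / 540 nm em; Times: reaction 20 min, ambient temperature; Medium: 50 mM Bis-Tris pH 6.0 with 2.5 mM DTT and 0.005% Tween 20; Also added: OMFP at 25 µM.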
LMPTP inh: LMPTP (human) inhibition; 0.22% of 360,000 active; P24666; recombinant LMPTP-A, OMFP fluorogenic substrate, fluorescence intensity; inhibition, % at 20 µM;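 active means compounds that cut the enzyme signal by at least half of the control window in the single-dose screen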;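 further: plate controls were DMSO wells with enzyme plus substrate for no effect and substrate without enzyme for full effect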
Target sequence (P24666 whole entry, looked up): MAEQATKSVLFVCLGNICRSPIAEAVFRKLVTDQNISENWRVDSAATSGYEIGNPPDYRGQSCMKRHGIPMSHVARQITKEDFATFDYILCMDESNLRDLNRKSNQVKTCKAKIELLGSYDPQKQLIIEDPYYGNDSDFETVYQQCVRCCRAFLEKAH
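test system = LMPTP-A | amount = 0.625 nM LMPTP-A final | reagent = fluorogenic phosphatase substrate OMFP at 400 µM final | incubation = 50 min at room temperature | benchmarks = no-enzyme low control, uninhibited high control | medium = Bis-Tris pH 6.0, DTT, detergent | signal = fluorescence intensity of OMFP turnover product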
rCAG binder: r(CAG) repeat RNA binding; TO-PRO-1 dye displacement fluorescence; inhibition, % at 3 µM; 1.3% of 370,000 active; AID 651821;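 active means inhibition above the plate cutoff, the mean of all test compounds on that plate plus 3 SD, cut at about 35% in these data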;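 further: 0% = DMSO alone and 100% = 100 µM mitoxantrone as full dye displacement; higher means more dye released from RNA so lower well fluorescence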
NadD inh: inhibitors of Staphylococcus aureus NadD. purified NadD enzyme, colorimetric absorbance read-out. inhibition, % at 20 µM. 0.78% of 360,000 active; in the data active means inhibition above about 26%
Scp1 inh: Scp-1 (human) phosphatase inhibition; Recombinant Scp1, phosphopeptide, malachite green phosphate absorbance; inhibition, % at 20 µM; 0.88% of 340,000 active;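 active means inhibition above about 50% at 20 µM, limit read from the data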;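 further: plate controls were DMSO wells with enzyme for no effect and wells lacking enzyme for full effect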
Target sequence (Q9GZU7 76-261 limits assumed): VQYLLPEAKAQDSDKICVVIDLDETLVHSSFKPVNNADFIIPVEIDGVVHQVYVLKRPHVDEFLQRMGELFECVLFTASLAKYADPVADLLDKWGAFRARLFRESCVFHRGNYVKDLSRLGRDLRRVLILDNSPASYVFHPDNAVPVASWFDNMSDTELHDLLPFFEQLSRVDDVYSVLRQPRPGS
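assay system = SCP-1 phosphatase catalytic domain, residues 76-261 | buffer or medium = 50 mM Tris acetate pH 5.5, 0.005% Tween-20, 10 mM MgCl2 | incubation = enzyme reaction 45 min at room temperature, colour 5 min, stabilisation 30 min | signal = Phosphate-binding colour reagent, absorbance read at 630 nm | measure = % inhibition at 20 µM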
Scp1 confirm: confirmation of human Scp-1 phosphatase inhibitors | shares compounds with Scp1 inh | recombinant SCP-1 catalytic domain, phosphate release, malachite green absorbance | inhibition, % at 20 µM | 61% of 2,500 active | AID 540281;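 further: plate controls were DMSO with enzyme for no effect and buffer wells lacking enzyme for full effect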
Scp-1 MG ctr: counter-screen for Scp-1 inhibitors: colorimetric interference; Colorimetric interference counterscreen, malachite green absorbance 630 nm; shares compounds with Scp1 inh; apparent inhibition (interference), % at 20 µM; 2,500 tested, under 10 active;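 further: compounds added after enzyme reaction finished so only phosphate colour detection is probed; plate controls were DMSO wells with completed Scp-1 reaction for no effect and substrate wells lacking enzyme for full effect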
Scp1 DSF: Scp-1 (human) binding by thermal shift | shares compounds with Scp1 inh | Recombinant SCP1, Sypro Orange thermal shift Tm | thermal shift relative to vanadate control, % at 40 µM | 25% of 1,500 active | AID 540329;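 active means substances whose mean melting-temperature shift, as a percentage of the reference inhibitor's shift, reaches about 5.3%, limit read from the data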;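 further: 0% = Tm of DMSO wells and 100% = Tm with sodium orthovanadate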
Numbers without * were called inactive; . = no result shown. The list is not random: actives were taken first. Their share in the collection is about 2.6%.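 How the source made its calls, unless noted: active means inhibition of at least 30% at 20 µM; inactive means the rest.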

SMILES	STEP block	LMPTP inh	rCAG binder	NadD inh	Scp1 inh	Scp1 confirm	Scp-1 MG ctr	Scp1 DSF
O=C(O)c1ccccc1NCc1ccncc1	-3.9	-1.0	2.2	3.4	-2.7	.	.	.
CN(CC(=O)Nc1cccc(F)c1)C(=O)Cn1c(=O)cnc2ccccc21	-1.8	-0.6	-0.5	1.0	-3.9	.	.	.
CCOc1ccc(-n2c(SCc3ccc(C#N)cc3)nnc2-c2ccco2)cc1	.	.	7.4	.	.	.	.	.
COc1ccc(C(CC(=O)N2CCCCC2)c2c(OC)cc(OC)c3c(-c4ccccc4)cc(=O)oc23)cc1 (stereo not drawn)	2.6	14.7	6.4	7.4	79.0*	64.8*	-12.0	-13.2
Cc1ccc(S(=O)(=O)N(CC(=O)O)Cc2ccco2)cc1	5.2	9.4	2.9	1.2	92.6*	60.7*	-20.2	-0.3
COc1ccc(S[C@]2(C(=O)N(C)C)CC(=O)N(C(=O)C3CC3)[C@@H]2c2ccc(OC)cc2)cc1	.	.	2.6	.	.	.	.	.
COc1cccc(C2c3c(-c4ccccc4)n[nH]c3C(=O)N2c2ccc(C(=O)O)cc2)c1 (stereo not drawn)	3.2	-1.0	24.8	-1.7	53.2*	51.6*	-20.8	23.9*
CCC(C)(C)n1nnnc1C(c1ccc(C)cc1)N1CCN(Cc2ccc3c(c2)OCO3)CC1 (stereo not drawn)	-10.7	-0.7	-5.6	-7.4	65.8*	-16.6	-20.6	.
Cc1ccc(C)c(N=Cc2cc3c(cc2[N+](=O)[O-])OCO3)c1	0.5	1.6	21.8	16.6	-6.2	.	.	.
CC(C)c1cc(C(=O)NC2CCCCC2)no1	-0.2	-0.4	-2.7	-1.7	72.8*	-7.1	-4.3	.
Cc1ccccc1C(=O)NC1CCCCN(Cc2cccc(C(F)(F)F)c2)C1=O (stereo not drawn)	.	.	-1.1	.	.	.	.	.
CC(=O)c1ccc(NC(=O)c2cccc(N3C(=O)c4ccccc4C3=O)c2)cc1	98.0*	55.2*	.	-5.4	96.5*	47.6*	-13.1	-14.8
CCC(C)Sc1cccc(-c2nc3ccc(C)cn3c2NCc2ccccc2)c1 (stereo not drawn)	6.8	17.1	2.2	8.9	13.6	.	.	.
O=C(COC(=O)c1cc([N+](=O)[O-])ccc1Cl)NC1CCCC1	-1.5	-0.3	-4.2	-3.2	-0.9	.	.	.
CCn1c(SCC(=O)O)nc2sc3c(c2c1=O)CCC3	25.7	9.6	6.2	-6.8	72.9*	50.0*	-18.6	-2.6
CCN1C(=O)C(=O)N(CC(=O)N(C)CC(=O)Nc2ccccc2Cl)C1=O	-0.6	-1.1	2.5	-5.3	-0.8	-4.7	-10.7	.
COc1cccc(CCNC(=O)CCc2nc(-c3ccccc3F)no2)c1	.	.	2.1	.	.	.	.	.
COc1ccccc1/C=C1/C(=O)N(c2ccccc2)N=C1C	-0.2	3.6	31.4	0.4	3.6	.	.	.
O=C(NNC1OC(CO)C(O)C(O)C1O)c1cccc(Br)c1 (stereo not drawn)	-3.3	-0.5	-0.5	-2.5	-19.1	10.3	1.4	.
COc1ccc(N2CC(C(=O)Nc3nc4ccc(F)cc4s3)CC2=O)c(OC)c1 (stereo not drawn)	0.6	-0.2	-0.9	-0.2	-4.5	7.0	-7.3	.
N#Cc1ccc(NC(=O)Nc2cccc(C#N)c2)cc1	-2.7	0.7	5.3	-6.8	-11.0	.	.	.
O=C1C(=Cc2ccco2)C(=O)c2ccccc21	2.0	1.4	30.4	-1.5	-3.9	.	.	.
CCOC(=O)COc1ccccc1/C=N\NC(=O)c1cc2c(ccc3ccccc32)o1	4.2	5.8	4.3	9.9	83.7*	39.4*	-2.7	0.1
O=C(NCc1ccccn1)C1CCN(S(=O)(=O)c2cnc[nH]2)CC1	-2.6	0.6	-2.6	-1.3	60.4*	33.3*	-12.9	-4.7
Cc1ccc(-c2cccc3[nH]cc(C)c23)s1	.	.	2.7	.	.	.	.	.
SMILES	STEP block	LMPTP inh	rCAG binder	NadD inh	Scp1 inh	Scp1 confirm	Scp-1 MG ctr	Scp1 DSF
S=C1NCN(CC2CC2)CN1	.	.	0.3	.	.	.	.	.
Cc1cccc(C)c1NC(=O)Cn1cnc2c(=O)n(C)c(=O)n(C)c21	1.7	-1.1	2.9	-1.7	-5.2	.	.	.
O=C(Nc1ccccc1C(=O)O)c1cc(S(=O)(=O)N2CCCCCC2)ccc1Cl	3.1	-1.0	58.0*	-1.8	1.8	.	.	.
Cc1ccc(-n2nc3c(c2NC(=O)c2ccc4c(c2)OCO4)CS(=O)C3)cc1 (stereo not drawn)	0.5	-1.1	-2.2	-2.5	6.3	.	.	.
Cc1cc(C)n2cc(CSc3nnc(-c4ccccc4)o3)nc2n1	0.4	-0.9	5.9	-0.3	79.6*	-5.6	-12.6	.
CC(=O)Nc1cccc(/C(C)=N/NC(=O)c2ccc(NS(=O)(=O)c3cccs3)cc2)c1	-1.0	-1.7	14.5	-3.0	64.2*	-17.8	-12.0	.
Cc1ccc(/C=N/NC(=O)c2nnn(-c3nonc3N)c2CNc2ccccc2)cc1	-1.1	3.2	13.0	12.1	-4.0	.	.	.
COC(=O)c1cc(OC)c(OC)cc1NC(=S)Nc1cc(Cl)ccc1OC	-3.9	1.4	1.7	-3.8	0.1	.	.	.
COc1ccc(C(CC(=O)N2CCCC(C)C2)c2c(OC)cc(OC)c3c(-c4ccccc4)cc(=O)oc23)cc1 (stereo not drawn)	3.2	15.3	12.8	20.4	58.5*	62.0*	-13.7	-8.7
O=C(COC(=O)CNC(=O)c1ccccc1)NCc1ccc2c(c1)OCO2	-1.0	0.2	-0.1	-5.0	67.3*	-16.2	-18.9	.
c1ccc(CCn2nnnc2C(c2cccs2)N2CCN(Cc3ccc4c(c3)OCO4)CC2)cc1 (stereo not drawn)	-0.9	0.6	-10.0	-5.0	67.0*	23.3	5.8	.
N#Cc1c(=O)c2nc(NCc3ccccc3)ncc2n2ccccc12	3.1	5.2	9.2	19.6	7.3	.	.	.
O=C(CNC1CCCCCC1)Nc1ccccc1N1CCCCC1	0.6	-0.3	-6.2	-5.9	89.9*	-9.0	-10.9	.
CCOC(=O)[C@]12CCCC=C1N(CCCOC)C(=O)[C@@H]2CC(=O)NCc1ccc(OC)c(OC)c1	.	.	-1.3	.	.	.	.	.
N=C1/C(=C/c2ccco2)C(=O)N=C2SC(CC(=O)N3CCCC3)=NN12	13.1	4.3	23.9	0.0	73.3*	62.9*	-15.0	-4.7
CC(Nc1ccc(F)cc1)=[N+](C)CCNS(=O)(=O)c1ccc(Cl)cc1	-1.0	-1.1	-1.1	9.1	102.8*	88.7*	-10.9	-29.2

Source: PubChem BioAssay
